Data taken from ChEMBL document CHEMBL2434840, “Discovery of 4-amino-2-(thio)phenol derivatives as novel protein kinase and angiogenesis inhibitors for the treatment of cancer: synthesis and biological evaluation. Part II” (Eur J Med Chem, 2013).
Activity calls are given as the source filed them. No cut-off for these calls is given here.

Legend:
[1] = biological target: T1, RAC-alpha serine/threonine-protein kinase (Homo sapiens, UniProt P31749); experiment: Inhibition of AKT (unknown origin) at 10 uM after 30 mins by fluorescence assay relative to control
T1 sequence (P31749 whole entry): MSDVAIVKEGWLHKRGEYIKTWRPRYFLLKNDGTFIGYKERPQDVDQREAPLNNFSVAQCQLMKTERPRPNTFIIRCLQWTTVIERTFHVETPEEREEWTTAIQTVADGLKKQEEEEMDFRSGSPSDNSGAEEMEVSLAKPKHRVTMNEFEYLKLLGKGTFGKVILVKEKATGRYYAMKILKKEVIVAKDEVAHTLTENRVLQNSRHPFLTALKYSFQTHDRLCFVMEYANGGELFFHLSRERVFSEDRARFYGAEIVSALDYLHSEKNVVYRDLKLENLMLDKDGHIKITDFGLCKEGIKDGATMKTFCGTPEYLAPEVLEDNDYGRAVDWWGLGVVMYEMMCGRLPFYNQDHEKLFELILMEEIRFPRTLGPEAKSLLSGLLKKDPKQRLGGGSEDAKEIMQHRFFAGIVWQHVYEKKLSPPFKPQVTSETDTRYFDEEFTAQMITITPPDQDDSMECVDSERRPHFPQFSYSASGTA
Outline: (§1)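 Enzyme plus compound (10 μM screen) or water in Hepes/Tris pH 7.4, EGTA/Tris, MgCl2, DTT and 0.008% Tween 20. Substrate and ATP started the reaction, 30 min at room temperature. EDTA stop, then europium-labelled anti-phospho-PT66 antibody for 60 min and TR-FRET read. Basal wells had no enzyme. Percent inhibition of control activity; staurosporine reference; duplicate.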

[2] = biological target: ALK tyrosine kinase receptor (Homo sapiens) (UniProt Q9UM73); experiment: Inhibition of ALK (unknown origin) at 10 uM after 30 mins by fluorescence assay relative to control; outline: as §1
Chain of ALK tyrosine kinase receptor (Homo sapiens) (Q9UM73 19-1620 limits assumed): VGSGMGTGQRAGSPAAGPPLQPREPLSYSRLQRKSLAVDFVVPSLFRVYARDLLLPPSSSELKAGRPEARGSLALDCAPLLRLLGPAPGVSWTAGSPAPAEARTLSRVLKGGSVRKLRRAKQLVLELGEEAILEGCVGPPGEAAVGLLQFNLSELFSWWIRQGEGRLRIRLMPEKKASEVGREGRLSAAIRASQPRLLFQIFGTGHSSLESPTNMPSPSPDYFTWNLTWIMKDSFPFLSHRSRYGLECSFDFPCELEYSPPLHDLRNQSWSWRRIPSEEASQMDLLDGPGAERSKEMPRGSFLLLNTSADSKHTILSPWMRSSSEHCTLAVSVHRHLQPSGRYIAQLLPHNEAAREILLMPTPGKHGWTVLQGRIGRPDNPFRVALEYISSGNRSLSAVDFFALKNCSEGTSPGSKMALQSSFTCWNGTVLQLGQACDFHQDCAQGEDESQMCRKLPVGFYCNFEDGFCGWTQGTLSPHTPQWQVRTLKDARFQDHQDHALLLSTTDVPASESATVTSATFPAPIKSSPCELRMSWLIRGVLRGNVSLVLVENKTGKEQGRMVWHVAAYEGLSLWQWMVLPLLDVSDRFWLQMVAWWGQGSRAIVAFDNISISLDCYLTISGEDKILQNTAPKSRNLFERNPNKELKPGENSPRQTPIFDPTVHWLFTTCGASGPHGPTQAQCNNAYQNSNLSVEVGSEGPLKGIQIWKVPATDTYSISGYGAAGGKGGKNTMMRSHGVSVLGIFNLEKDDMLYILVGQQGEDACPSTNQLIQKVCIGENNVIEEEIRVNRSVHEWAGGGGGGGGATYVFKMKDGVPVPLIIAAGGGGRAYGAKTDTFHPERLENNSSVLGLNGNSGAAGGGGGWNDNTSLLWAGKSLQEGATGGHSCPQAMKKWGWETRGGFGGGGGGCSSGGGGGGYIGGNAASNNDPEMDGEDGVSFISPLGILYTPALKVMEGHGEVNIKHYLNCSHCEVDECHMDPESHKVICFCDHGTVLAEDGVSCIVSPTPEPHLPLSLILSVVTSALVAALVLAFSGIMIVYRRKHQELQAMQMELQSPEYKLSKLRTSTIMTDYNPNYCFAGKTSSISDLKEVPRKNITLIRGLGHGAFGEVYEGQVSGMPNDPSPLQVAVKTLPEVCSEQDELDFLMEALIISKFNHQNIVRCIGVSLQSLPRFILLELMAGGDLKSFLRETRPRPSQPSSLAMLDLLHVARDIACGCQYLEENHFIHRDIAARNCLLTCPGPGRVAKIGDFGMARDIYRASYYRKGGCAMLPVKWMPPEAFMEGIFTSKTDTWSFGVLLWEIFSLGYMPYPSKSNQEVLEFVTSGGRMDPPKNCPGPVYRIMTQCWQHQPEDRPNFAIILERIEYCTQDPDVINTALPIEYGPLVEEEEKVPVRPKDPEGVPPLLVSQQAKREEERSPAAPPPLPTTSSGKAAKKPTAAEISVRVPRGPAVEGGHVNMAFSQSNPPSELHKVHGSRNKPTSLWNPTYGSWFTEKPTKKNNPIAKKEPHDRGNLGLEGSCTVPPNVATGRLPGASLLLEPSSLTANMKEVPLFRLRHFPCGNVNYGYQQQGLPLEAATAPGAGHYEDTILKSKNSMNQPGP

Thoracic aorta [3] = experiment: Antiangiogenic activity in Sprague-Dawley rat thoracic aorta rings assessed as reduction of microvessel outgrowth at 1 uM treated every other day for 6 days by Matrigel assay; format: functional, tissue-based
Outline: (§2)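 Aortas were taken from male Sprague Dawley rats aged 8–10 weeks and cleaned of fibroadipose tissue. 1-mm rings were embedded between two 100 μL Matrigel layers and set 30 min at 37 °C, 5% CO2. Compound, pazopanib or 0.5% DMSO vehicle was added every other day for 6 days. Outgrowth was photographed on day 7 at ×200. Three independent experiments.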

[4] = biological target: Tyrosine-protein kinase ABL1 (Homo sapiens, UniProt P00519); experiment: Inhibition of ABL (unknown origin) after 30 mins by fluorescence assay
Chain of Tyrosine-protein kinase ABL1 (P00519 whole entry): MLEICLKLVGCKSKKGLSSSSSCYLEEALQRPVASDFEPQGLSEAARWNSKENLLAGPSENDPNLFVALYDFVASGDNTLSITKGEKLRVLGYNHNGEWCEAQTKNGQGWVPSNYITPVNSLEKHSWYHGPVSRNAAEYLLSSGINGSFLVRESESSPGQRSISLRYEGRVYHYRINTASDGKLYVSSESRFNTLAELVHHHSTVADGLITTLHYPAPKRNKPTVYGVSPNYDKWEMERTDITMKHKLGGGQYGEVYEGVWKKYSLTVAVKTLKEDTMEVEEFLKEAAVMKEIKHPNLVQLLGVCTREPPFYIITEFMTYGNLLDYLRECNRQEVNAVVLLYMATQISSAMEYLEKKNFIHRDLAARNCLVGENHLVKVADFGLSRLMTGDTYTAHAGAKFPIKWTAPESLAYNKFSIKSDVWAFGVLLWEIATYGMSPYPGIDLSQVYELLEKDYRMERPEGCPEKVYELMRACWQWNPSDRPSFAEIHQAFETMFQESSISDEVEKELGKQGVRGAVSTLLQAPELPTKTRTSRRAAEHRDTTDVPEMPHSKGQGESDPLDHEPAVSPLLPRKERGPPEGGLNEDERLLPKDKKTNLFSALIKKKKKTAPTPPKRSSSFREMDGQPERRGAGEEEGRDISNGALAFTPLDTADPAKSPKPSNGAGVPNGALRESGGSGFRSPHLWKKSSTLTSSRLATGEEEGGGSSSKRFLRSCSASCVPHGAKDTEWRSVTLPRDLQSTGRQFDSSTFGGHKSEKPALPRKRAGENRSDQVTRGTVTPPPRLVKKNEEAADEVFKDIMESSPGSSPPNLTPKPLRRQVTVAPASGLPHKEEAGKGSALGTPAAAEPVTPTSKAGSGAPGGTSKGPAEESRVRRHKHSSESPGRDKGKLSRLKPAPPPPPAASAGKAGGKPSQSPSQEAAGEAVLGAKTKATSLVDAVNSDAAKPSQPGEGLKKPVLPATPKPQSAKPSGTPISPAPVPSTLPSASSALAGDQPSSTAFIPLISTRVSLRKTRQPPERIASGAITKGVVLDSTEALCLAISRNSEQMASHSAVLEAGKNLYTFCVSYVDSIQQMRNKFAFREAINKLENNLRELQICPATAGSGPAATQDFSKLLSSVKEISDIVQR

HUVEC [5] = experiment: Antiangiogenic activity in HUVEC assessed as inhibition of tube formation after 6 hrs by Matrigel assay; format: functional, cell-based; conditions: Homo sapiens
Outline: (§3)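 HUVECs seeded at 40,000 cells/well on Matrigel (gelled 30 min, 37 °C, 5% CO2) in M199 with 5% FBS plus compound or 0.5% DMSO vehicle; pazopanib positive control; 6 h at 37 °C, 5% CO2. Tube networks were scored by phase-contrast microscopy and photographed at ×100. Three independent experiments.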

[6] = biological target: Vascular endothelial growth factor receptor 2 (Homo sapiens) (UniProt P35968); experiment: Inhibition of VEGFR2 (unknown origin) phosphorylation at 5 ug/mL by cell-based Western blotting analysis
Chain of Vascular endothelial growth factor receptor 2 (Homo sapiens) (P35968 whole entry): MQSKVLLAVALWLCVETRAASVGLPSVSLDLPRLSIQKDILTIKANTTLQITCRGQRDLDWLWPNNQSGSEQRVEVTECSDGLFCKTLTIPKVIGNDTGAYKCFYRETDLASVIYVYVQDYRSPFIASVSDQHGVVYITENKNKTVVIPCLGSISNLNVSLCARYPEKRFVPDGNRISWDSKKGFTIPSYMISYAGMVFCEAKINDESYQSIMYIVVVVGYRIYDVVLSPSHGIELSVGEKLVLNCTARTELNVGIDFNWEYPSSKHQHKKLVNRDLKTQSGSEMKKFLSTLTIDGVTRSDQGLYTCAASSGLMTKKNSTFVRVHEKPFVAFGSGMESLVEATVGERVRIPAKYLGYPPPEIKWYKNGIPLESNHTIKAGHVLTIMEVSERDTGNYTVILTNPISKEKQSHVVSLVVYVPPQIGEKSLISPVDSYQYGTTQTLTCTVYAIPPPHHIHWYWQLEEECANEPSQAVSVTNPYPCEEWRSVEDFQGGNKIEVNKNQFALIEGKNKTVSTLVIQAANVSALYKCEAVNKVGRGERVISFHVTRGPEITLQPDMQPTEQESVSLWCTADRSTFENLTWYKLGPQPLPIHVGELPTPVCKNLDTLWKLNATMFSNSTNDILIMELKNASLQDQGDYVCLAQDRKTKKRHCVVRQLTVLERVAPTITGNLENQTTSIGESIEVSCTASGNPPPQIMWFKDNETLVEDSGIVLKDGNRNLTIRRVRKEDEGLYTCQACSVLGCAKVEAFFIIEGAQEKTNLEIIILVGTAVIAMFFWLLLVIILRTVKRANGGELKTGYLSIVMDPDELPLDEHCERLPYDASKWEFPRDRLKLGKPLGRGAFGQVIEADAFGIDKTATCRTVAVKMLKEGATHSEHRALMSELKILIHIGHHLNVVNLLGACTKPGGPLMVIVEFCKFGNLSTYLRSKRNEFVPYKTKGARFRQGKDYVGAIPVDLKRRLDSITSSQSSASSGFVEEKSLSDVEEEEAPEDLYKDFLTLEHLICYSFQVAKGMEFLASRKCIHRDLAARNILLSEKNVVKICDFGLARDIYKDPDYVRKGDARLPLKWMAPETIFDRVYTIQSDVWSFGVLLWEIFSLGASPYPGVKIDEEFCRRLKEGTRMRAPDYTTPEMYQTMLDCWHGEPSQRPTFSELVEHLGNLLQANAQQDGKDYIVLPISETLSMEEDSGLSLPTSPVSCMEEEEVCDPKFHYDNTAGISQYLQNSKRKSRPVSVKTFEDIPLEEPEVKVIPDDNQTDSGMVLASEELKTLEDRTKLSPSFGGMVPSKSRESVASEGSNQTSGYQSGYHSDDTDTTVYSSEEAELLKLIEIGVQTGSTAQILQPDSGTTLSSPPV

Thoracic aorta [7] = experiment: Antiangiogenic activity in Sprague-Dawley rat thoracic aorta rings assessed as reduction of microvessel outgrowth treated every other day for 6 days by Matrigel assay; format: functional, tissue-based; outline: as §2
[8] = biological target: T1, RAC-alpha serine/threonine-protein kinase; experiment: Inhibition of AKT (unknown origin) after 30 mins by fluorescence assay
[9] = biological target: Vascular endothelial growth factor receptor 2 (Homo sapiens) (UniProt P35968); experiment: Inhibition of VEGFR2 (unknown origin) phosphorylation at 1 ug/mL by cell-based Western blotting analysis
Thoracic aorta [10] = experiment: Antiangiogenic activity in Sprague-Dawley rat thoracic aorta rings assessed as reduction of microvessel outgrowth at 0.1 uM treated every other day for 6 days by Matrigel assay; format: functional, tissue-based; outline: as §2
HUVEC [11] = experiment: Antiangiogenic activity in HUVEC assessed as inhibition of tube formation at 0.1 uM after 6 hrs by Matrigel assay; format: functional, cell-based; conditions: Homo sapiens; outline: as §3
HUVEC [12] = experiment: Antiangiogenic activity in HUVEC assessed as inhibition of tube formation at 10 uM after 6 hrs by Matrigel assay; format: functional, cell-based; conditions: Homo sapiens; outline: as §3
Thoracic aorta [13] = experiment: Antiangiogenic activity in Sprague-Dawley rat thoracic aorta rings assessed as reduction of microvessel outgrowth at 10 uM treated every other day for 6 days by Matrigel assay; format: functional, tissue-based; outline: as §2

Row | Compound | inhibition [1] | inhibition [2] | further results
1 | Cc1ccc(S(=O)(=O)Nc2ccc(O)c(Sc3nc[nH]n3)c2)cc1 | 29.8% | 15.3% | –
2 | CN[C@@H]1C[C@H]2O[C@@](C)([C@@H]1OC)n1c3ccccc3c3c4c(c5c6ccccc6n2c5c31)C(=O)NC4 | 96.5% | – | –
3 | CC(C)c1cc(C(C)C)c(S(=O)(=O)Nc2ccc(O)c(Sc3ncn[nH]3)c2)c(C(C)C)c1 | 14.5% | 17.1% | –
4 | O=S(=O)(Nc1ccc(O)c(Sc2ncn[nH]2)c1)c1c(Cl)cccc1Cl | 48.4% | 10.3% | –
5 | O=[N+]([O-])c1ccc(S(=O)(=O)Nc2ccc(O)c(Sc3nncs3)c2)cc1 | 14.9% | 11.4% | –
6 | Cc1nnc(Sc2cc(NC(=O)c3ccc([N+](=O)[O-])cc3)ccc2O)s1 | 12.3% | 14% | –
7 | CS(=O)(=O)Nc1ccc(O)c(Sc2ncn[nH]2)c1 | 14.3% | 15.9% | –
8 | Cc1nnc(Sc2cc(NS(=O)(=O)c3ccc([N+](=O)[O-])cc3)ccc2O)s1 | 14.2% | 21.8% | –
9 | O=S(=O)(Nc1ccc(O)c(Sc2ncn[nH]2)c1)c1ccc2ccccc2c1 | inactive | inactive | –
10 | Cn1nnnc1Sc1cc(NS(=O)(=O)c2ccc([N+](=O)[O-])cc2)ccc1O | 11.5% | inactive | –
11 | O=S(=O)(Nc1ccc(O)c(Sc2ncn[nH]2)c1)c1cccc2ccccc12 | 20.4% | 10% | –
12 | Cc1cc(C)c(S(=O)(=O)Nc2ccc(O)c(Sc3nc[nH]n3)c2)c(C)c1 | 19.7% | 18% | –
13 | COc1ccc(S(=O)(=O)Nc2ccc(O)c(Sc3nc[nH]n3)c2)cc1 | 12.1% | 29.5% | –
14 | O=C(Nc1ccc(O)c(Sc2nncs2)c1)c1ccc([N+](=O)[O-])cc1 | inactive | inactive | –
15 | O=[N+]([O-])c1ccc(S(=O)(=O)Nc2ccc(O)c(Sc3ncnc4nc[nH]c34)c2)cc1 | 37.5% | inactive | –
16 | O=[N+]([O-])c1ccc(S(=O)(=O)Nc2ccc(O)c(Sc3ncn[nH]3)c2)cc1 | 100% | 49.4% | inhibition (Thoracic aorta [3]): Active; IC50 [4]: 1500 nM; inhibition (HUVEC [5]): Dose-dependent effect; inhibition [6]: Active; Activity (Thoracic aorta [7]): Dose-dependent effect; IC50 [8]: 1260 nM; inhibition [9]: Active
17 | Cc1ccc(Nc2nccc(N(C)c3ccc4c(C)n(C)nc4c3)n2)cc1S(N)(=O)=O | – | – | inhibition (Thoracic aorta [10]): Active; inhibition [6]: Active; inhibition (HUVEC [11]): Active; inhibition [9]: Active
18 | O=S(=O)(Nc1ccc(O)c(Sc2ncn[nH]2)c1)c1ccc(Cl)cc1 | 56.4% | inactive | inhibition [6]: inactive; inhibition (HUVEC [12]): inactive; inhibition (Thoracic aorta [13]): inactive; inhibition [9]: inactive
19 | O=C(Nc1ccc(O)c(Sc2ncnc3nc[nH]c23)c1)c1ccc([N+](=O)[O-])cc1 | 64.6% | 21.9% | inhibition [6]: Active; inhibition (HUVEC [12]): inactive; inhibition (Thoracic aorta [13]): inactive
20 | O=C(Nc1ccc(O)c(Sc2ncn[nH]2)c1)c1ccc([N+](=O)[O-])cc1 | 50.7% | inactive | –
21 | Cn1nnnc1Sc1cc(NC(=O)c2ccc([N+](=O)[O-])cc2)ccc1O | 10.1% | inactive | –
